{"data": "Experimental data pooled from the literature", "target": "5-hydroxytryptamine receptor 7 (HTR7, Homo sapiens, UniProt P34969)", "tested at": "10 µM", "note": "Lines come from different studies, so protocols differ."}
{"SMILES": "C[C@@H](c1cccc(C#N)c1)n1cc(Cl)cc(C(N)=O)c1=N", "effect on": "ligand displacement", "inhibition": "4.17%"}
{"SMILES": "N#Cc1cc(Cn2c(N3CCCC3)nc3ccccc32)ccc1F", "effect on": "ligand displacement", "inhibition": "-11.2%"}
{"SMILES": "COc1cc(NC(C)=O)c(Cl)cc1C(=O)Nc1nccs1", "effect on": "ligand displacement", "technique": "radioligand", "inhibition": "-7.7%"}
{"SMILES": "CCCNc1nc2ccccc2n1Cc1ccc(Cl)cc1", "effect on": "ligand displacement", "inhibition": "13.5%"}
{"SMILES": "COc1cc2c3c(c1OC)-c1cc4c(cc1CC3N(C)CC2)OCO4 (racemic)", "effect on": "ligand displacement", "technique": "radioligand", "inhibition": "96.7%"}
{"SMILES": "CCN(CC)c1ccc(C2Nc3ccc(C(=O)c4ccccc4)cc3NC3=C2C(=O)CC(C)(C)C3)cc1 (stereo not drawn)", "effect on": "ligand displacement", "technique": "radioligand", "inhibition": "4%"}
{"SMILES": "COc1cc2c3c(c1OC)-c1cc4c(cc1CC3N(C)CC2c1ccccc1)OCO4 (stereo not drawn)", "effect on": "ligand displacement", "technique": "radioligand", "inhibition": "< 50%"}
{"SMILES": "Oc1cccc(Nc2nc(-c3ccc(F)cc3F)cs2)c1", "effect on": "ligand displacement", "technique": "radioligand", "inhibition": "-31.9%"}
{"SMILES": "CC(C)(C)OC(=O)N1CCCC1CNC1CCC(c2cc(F)ccc2F)(S(=O)(=O)c2ccc(Cl)cc2)CC1 (stereo not drawn)", "effect on": "cell-free assay", "inhibition": "70.7%"}
